Reference: ChEMBL document CHEMBL4145444, “Investigating the structure-activity relationships of N'-[(5-nitrofuran-2-yl) methylene] substituted hydrazides against Trypanosoma cruzi to design novel active compounds” (Eur J Med Chem, 2018)

Columns and labels:
Trypanosoma cruzi [1] = assay: Antitrypanosomal activity against Trypanosoma cruzi Colombiana Tc1 epimastigotes measured after 72 hrs; format: functional, organism-based; settings: for IC50: Trypanosoma cruzi, Colombiana, 72 h
How it was run: (§1)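 Exponentially growing epimastigotes (1.0*10^7 parasites/mL) cultured in LIT-FCS medium with compound from 0.4 to 300.0 µM, added from DMSO stock (DMSO ≤1.0%), 72 h at 28 °C. Viable parasites read by absorbance at 562 nm. PGI computed against untreated culture after subtracting compound/medium blanks. IC50 from sigmoid dose-response fit using at least six concentrations. Triplicates, at least two independent experiments.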

Trypanosoma cruzi [2] = assay: Antitrypanosomal activity Trypanosoma cruzi Y Tc2 epimastigotes measured after 72 hrs; format: functional, organism-based; settings: for IC50: Trypanosoma cruzi, Y, 72 h; how it was run: as §1
[3] = Cytotoxicity against human U2OS cells assessed as reduction in cell viability; format: cell-based
Trypanosoma cruzi [4] = assay: Antitrypanosomal activity against Trypanosoma cruzi Y Tc2 amastigotes infected in human U2OS cells after 72 hrs by Draq5 staining based HCS analysis; format: functional, organism-based
How it was run: (§2)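 U2OS cells (700/well, high-glucose DME, 10% FBS) seeded and incubated 24 h. Then infected with 2,800 Y-strain trypomastigotes harvested from LLC-MK2 cells. On day 3, 14-point 2-fold dilutions added, top 200 μM, 1% DMSO, 72 h. Fixed in 4% PFA, Draq5 stained, imaged at 20x. Infection ratio normalized to DMSO-mock infected and uninfected controls. IC50 by sigmoidal variable-slope fit. Doublets, duplicate experiments.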

[5] = Selectivity index, ratio of CC50 for cytotoxicity against human U2OS cells to IC50 for Trypanosoma cruzi Y Tc2 amastigotes infected in human U2OS cells; format: toxicity, cell-based; settings: read-out: Ratio CC50/IC50
How it was run: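 Ratio of U2OS CC50 to Y-strain amastigote IC50, both from the same 72 h Draq5-stained HCS assay in infected U2OS cells (2-fold series up to 200 μM, 1% DMSO).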

Trypanosoma cruzi [6] = assay: Antitrypanosomal activity against Trypanosoma cruzi Y Tc2 amastigotes infected in human U2OS cells up to 200 uM after 72 hrs by Draq5 staining based HCS analysis relative to control; format: functional; how it was run: as §2
Trypanosoma cruzi [7] = assay: Antitrypanosomal activity Trypanosoma cruzi Bug 2149 cl10 Tc5 epimastigotes measured after 72 hrs; format: functional, organism-based; settings: for IC50: Trypanosoma cruzi, Bug 2149 cl10, CL1-0, 72 h
How it was run: as §1, with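 “°C.” for “°C. Viable parasites read by absorbance at 562 nm.”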

Trypanosoma cruzi [8] = assay: Antitrypanosomal activity against Trypanosoma cruzi Silvio X10 cl1 Tc1 epimastigotes measured after 72 hrs; format: functional, organism-based; settings: for IC50: Trypanosoma cruzi, Silvio X10 cl1, 72 h
How it was run: as §1, with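 “°C.” for “°C. Viable parasites read by absorbance at 562 nm.”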

Trypanosoma cruzi [9] = assay: Antitrypanosomal activity against Trypanosoma cruzi Colombiana Tc1 trypamastigotes infected in monkey LLC-MK2 cells assessed as inhibition of parasite viability by measuring motility at 1 uM after 20 hrs by light microscopic method relative to control; format: functional; settings: LLC-MK2, 20 h
How it was run: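 Colombiana trypomastigotes, centrifuged at 7,000 rpm at 4 °C, resuspended at 10^6/mL in DME with 2% FCS. Exposed to 1 μM compound, 0.5% DMSO final, 20 h at 37 °C, 5% CO2. Viability judged by motility under light microscope. Live parasites counted in a Neubauer chamber. % inhibition relative to drug-free control. Two independent experiments.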

Row | SMILES | log1/IC50 (Trypanosoma cruzi [2]) | IC50 (Trypanosoma cruzi [4]) [µM] | IC50 (Trypanosoma cruzi [2]) [µM] | log1/IC50 (Trypanosoma cruzi [1]) | IC50 (Trypanosoma cruzi [1]) [µM] | CC50 [3] [µM] | selectivity ratio [5] | Emax (Trypanosoma cruzi [6]) [%] | log1/IC50 (Trypanosoma cruzi [7]) | log1/IC50 (Trypanosoma cruzi [8]) | IC50 (Trypanosoma cruzi [7]) [µM] | IC50 (Trypanosoma cruzi [8]) [µM] | inhibition at 1 µM (Trypanosoma cruzi [9]) [%]
1 | O=C(N/N=C/c1ccc([N+](=O)[O-])o1)c1ccccc1 |  |  |  | 4.95 | 11.3 |  |  |  |  |  |  |  | 
2 | CC(C)(C)OC(=O)N/N=C/c1ccc([N+](=O)[O-])o1 |  |  |  | 5.13 | 7.41 |  |  |  |  |  |  |  | 
3 | Cc1cccc(C(=O)N/N=C/c2ccc([N+](=O)[O-])o2)c1 |  |  |  | 5.07 | 8.53 |  |  |  |  |  |  |  | 
4 | O=C(N/N=C/c1ccc([N+](=O)[O-])o1)c1ccccc1Oc1ccccc1 |  |  |  | 5.24 | 5.79 |  |  |  |  |  |  |  | 
5 | O=C(N/N=C/c1ccc([N+](=O)[O-])o1)c1cccc([N+](=O)[O-])c1 | 4.36 |  | 44.1 | 4.39 | 40.6 |  |  |  | 4.52 | 4.28 | 30.4 | 52.3 | 
6 | CC1CS(=O)(=O)CCN1/N=C/c1ccc([N+](=O)[O-])o1 (stereo unspecified) [NIFURTIMOX] | 4.89 | 5.18 |  | 5 | 9.93 | 85.2 | 16.4 | 96.6 | 5.14 | 5.22 |  |  | 7.3
7 | CC(=O)N/N=C/c1ccc([N+](=O)[O-])o1 [NIHYDRAZONE] |  | 4.62 |  | 5.02 | 9.52 | 39.2 | 8.49 | 98.7 |  |  |  |  | 
8 | CC(C)c1ccc(C(=O)N/N=C/c2ccc([N+](=O)[O-])o2)cc1 |  |  |  | 5.22 |  |  |  |  |  |  |  |  | 
9 | CCCOc1ccc(C(=O)N/N=C/c2ccc([N+](=O)[O-])o2)cc1 |  |  |  | 5.28 | 5.26 |  |  |  |  |  |  |  | 
10 | CCCCCCCCC(=O)N/N=C/c1ccc([N+](=O)[O-])o1 |  |  |  | 5.09 | 8.07 |  |  |  |  |  |  |  | 
11 | O=C(Cn1ccnc1[N+](=O)[O-])NCc1ccccc1 [BENZNIDAZOLE] |  | 64.3 |  |  | 47.9 | > 200 |  | 85.2 |  |  |  |  | 

The next lines start with results.

Row | log1/IC50 (Trypanosoma cruzi [2]) | IC50 (Trypanosoma cruzi [4]) [µM] | IC50 (Trypanosoma cruzi [2]) [µM] | SMILES | log1/IC50 (Trypanosoma cruzi [1]) | IC50 (Trypanosoma cruzi [1]) [µM] | CC50 [3] [µM] | selectivity ratio [5] | Emax (Trypanosoma cruzi [6]) [%] | log1/IC50 (Trypanosoma cruzi [7]) | log1/IC50 (Trypanosoma cruzi [8]) | IC50 (Trypanosoma cruzi [7]) [µM] | IC50 (Trypanosoma cruzi [8]) [µM] | inhibition at 1 µM (Trypanosoma cruzi [9]) [%]
12 | 5.47 | 0.35 |  | CCCCNc1ccc(C(=O)N/N=C/c2ccc([N+](=O)[O-])o2)cc1 | 5.4 | 3.94 | 12 | 34.4 | 102 | 5.35 | 5.36 |  |  | 
13 | 5.01 |  | 9.74 | CCOc1ccc(C(=O)N/N=C/c2ccc([N+](=O)[O-])o2)cc1 | 4.94 | 11.6 |  |  |  | 5.2 | 4.86 | 6.26 | 13.8 | 
14 | 4.85 |  | 14.2 | COc1ccc(C(=O)N/N=C/c2ccc([N+](=O)[O-])o2)cc1OC | 4.58 | 26.6 |  |  |  | 4.76 | 4.56 | 17.2 | 27.3 | 
15 | 5.51 | 1.33 |  | CCCCc1ccc(C(=O)N/N=C/c2ccc([N+](=O)[O-])o2)cc1 | 5.61 | 2.45 | 19.6 | 14.7 | 115 | 5.33 | 5.32 |  |  | 
16 |  | 1.77 |  | N#Cc1ccc(C(=O)N/N=C/c2ccc([N+](=O)[O-])o2)cc1 | 4.69 | 20.2 | 21.4 | 12.1 | 95.5 |  |  |  |  | 
17 |  | 1.43 |  | CC(C)(C)c1ccc(C(=O)N/N=C/c2ccc([N+](=O)[O-])o2)cc1 | 5.21 | 6.1 | > 200 | > 140 | 98.4 |  |  |  |  | 
18 | 5.46 | 1.46 |  | CCCCOc1ccc(C(=O)N/N=C/c2ccc([N+](=O)[O-])o2)cc1 | 5.54 | 2.86 | 46.6 | 31.9 | 115 | 5.37 | 5.29 |  |  | 
